CYP2C9 act – CYP2C9 (human) activation | P11712 | recombinant CYP2C9, luciferin-H conversion, luminescence; hits give high values; factor 1 = untreated enzyme, 0 = blocked | activation factor at 5 µM | 96,000 compounds, 1.4% hits | AID 1024;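 active means activation factor of 2 or more for CYP2C9 at a 5 µM dose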;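 further: 0 = sulfaphenazole-blocked wells and 1 = vehicle-only wells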
Rev-RRE block – HIV Rev-RRE protein-RNA interaction inhibition; P05866; Rev peptide-RRE RNA binding, FRET; inhibition, % at 8 µM; 97,000 compounds, 0.79% hits; AID 704;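 active means inhibition above the screen-wide mean plus 3 SD, cut at about 35% in these data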;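 further: 0% = median DMSO wells and 100% = median Neomycin B control wells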
Target sequence (P05866 whole entry, looked up): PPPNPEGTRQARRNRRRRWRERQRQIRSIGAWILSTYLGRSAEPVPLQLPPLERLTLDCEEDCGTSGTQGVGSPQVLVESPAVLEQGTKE
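Material: labelled RRE RNA duplex and labelled Rev peptide / Buffer or medium: HEPES pH 7.5 salt buffer with EDTA / Compound dosing: single point, 8 µM final nominal compound concentration / Benchmarks: DMSO low control, neomycin B high control / Timing: 5 min preincubation and 15 min binding, 25 °C / Technique: FRET fluorescence readout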
CYP2C19 inhib – inhibitors of human CYP2C19. inhibition, % at 5 µM. CYP2C19 Supersomes, luciferin-H EGE luminescence, 30 min. 96,000 compounds, 21% hits;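 active means CYP2C19 inhibition above a set limit at 5 µM in the primary screen, cut at about 50% in these data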;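 further: plate controls were negative control wells for no effect and 2.5 mM tranylcypromine positive control for full effect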
Target sequence (P33261 whole entry, looked up): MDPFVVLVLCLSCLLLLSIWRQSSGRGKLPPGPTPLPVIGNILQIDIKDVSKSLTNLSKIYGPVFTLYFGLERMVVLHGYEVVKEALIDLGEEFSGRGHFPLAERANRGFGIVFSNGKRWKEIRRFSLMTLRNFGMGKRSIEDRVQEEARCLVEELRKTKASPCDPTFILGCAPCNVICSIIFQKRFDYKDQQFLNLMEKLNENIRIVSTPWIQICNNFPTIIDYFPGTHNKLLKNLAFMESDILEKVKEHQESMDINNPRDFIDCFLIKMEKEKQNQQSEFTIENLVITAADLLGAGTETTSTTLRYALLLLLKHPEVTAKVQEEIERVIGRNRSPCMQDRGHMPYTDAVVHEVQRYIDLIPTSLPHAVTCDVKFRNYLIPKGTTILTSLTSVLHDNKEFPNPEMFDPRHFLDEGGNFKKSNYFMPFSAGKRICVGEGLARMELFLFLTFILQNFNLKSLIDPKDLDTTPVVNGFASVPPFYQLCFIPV
Cav3 T inh – blocks human Cav3.2 T-type calcium channel; O95180; Cav3.2-expressing cells, Fluo-4 calcium fluorescence FDSS; hits give low values; B-score at 10 µM; 100,000 compounds, 4% hits; AID 449739;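 active means single-dose well whose peak fluorescence ratio is a statistical outlier from its plate by either plate-standardised score or position-corrected B-score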
CYP2C9 inhib – human CYP2C9 inhibition. 96,000 compounds, 20% hits. P11712. CYP2C9 Supersomes, luciferin-H conversion, luminescence. inhibition, % at 5 µM;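 active means blocking of liver enzyme CYP2C9 beyond about 50% at 5 µM, limit read from the data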
CYP2C19 activ – cytochrome P450 2C19 (human) activation; 96,000 tested, under 10 active; P33261; recombinant CYP2C19, luciferin-H EGE luminescence; hits give high values; 0 = fully inhibited enzyme, 1 = untreated enzyme; activation factor at 5 µM; AID 1025;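 active means activation factor of at least 2 at 5 µM in the primary screen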;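 further: 0 = wells with 2.5 mM tranylcypromine and 1 = vehicle-only wells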
An asterisk follows results filed as active; nt = no result shown. A selection: hits, their analogues and other compounds. The true share with any hit is near 27%.

SMILES	CYP2C9 act	Rev-RRE block	CYP2C19 inhib	Cav3 T inh	CYP2C9 inhib	CYP2C19 activ
COC(=O)c1ccc(CSc2nnc3n(Cc4ccccc4OC)c(=O)c4ccccc4n23)o1	0.3	nt	72*	0.67	74*	0.3
CCOc1ccc(OCC)c(NC(=O)CN(c2ccc(C)cc2)S(=O)(=O)c2c(C)noc2C)c1	0.1	7	42	-3.4	92*	0.6
CCCCc1nc2ccccc2n1Cc1nnc2n1-c1ccccc1SC2	0.1	1	91*	-0.0044	92*	0.1
O=C(NCCSCc1ccco1)Nc1ccccc1	0.7	3	79*	0.066	25	0.2
O=C(c1ccc(F)cc1)N1C2CCC1CC(O)(c1ccc(F)cc1)C2 (configuration not stated)	1	5	13	-0.66	-4	0.9
CC1CCN(c2nc(-c3ccccc3)c(C#N)c(=O)[nH]2)CC1	0.9	nt	1	-1.1	6	1
COc1ccc(C(=O)Cn2nnc(-c3ccccc3NC(=O)C3CC3)n2)cc1	1	12	-4	0.18	4	1
c1cn2c(NC3CCCC3)c(-c3ccc(N4CCOCC4)cc3)nc2cn1	0	nt	95*	-0.58	98*	0
COc1cc(S(=O)(=O)N(Cc2ccc(C)cc2)C2CCCCC2)ccc1-n1cnnn1	0.2	nt	86*	-2.4	84*	0.1
CCOC(=O)C1=C(C)n2c(s/c(=C/c3cccc([N+](=O)[O-])c3)c2=O)=NC1c1ccc(O)c(OC)c1 (configuration not stated)	0.3	5	55*	-1.8	67*	0.4
Cc1cccc(-c2nsc(SCC(=O)Nc3nccs3)n2)c1	0.5	-3	36	-2.1	48	0.6
O=C(C(Cc1ccccc1)n1cccc1)N1CCN(c2ncccn2)CC1 (configuration not stated)	0.3	1	43	-0.71	69*	0.6
O=C(Nc1ccc(Cl)cc1Cl)C1CCC(=O)N1Cc1ccccc1Cl (configuration not stated)	0.7	6	51*	nt	33	0.5
COc1ccc(Cn2cc(F)c(=O)n(CCC(C)C)c2=O)cc1[N+](=O)[O-]	0.7	5	20	-0.00036	34	0.8
CCCNC(=O)COc1ccc(S(=O)(=O)Nc2ccc(C)cc2)cc1	0.5	-5	69*	-0.24	52*	0.3
Nc1c(-c2ccccc2)cnn1-c1cccc([N+](=O)[O-])c1	0.9	0	18	0.78	9	0.8
COc1ccc(C(=O)N2CCN(c3cccc(Cl)c3)CC2)c(OC)c1	0.3	2	87*	-1.8	69*	0.1
COC(=O)c1ccccc1S(=O)(=O)Nc1ccc(OC)nc1	0.8	8	85*	0.28	23	0.2
CCOC(=O)N1CCN(C(=O)C(CC)n2nc(C)c3sc4ccccc4c3c2=O)CC1 (configuration not stated)	0.4	1	9	-0.0042	58*	0.9
CCc1nc(N2CCCC2C(=O)O)c2oc3ccccc3c2n1 (configuration not stated)	1	7	3	0.15	-2	1
Cc1cc(C)cc(NC(=O)c2cccn2-c2ncc(C(F)(F)F)cc2Cl)c1	0.8	13	50	-2.9	20	0.5
CCOc1ccccc1-n1c(SCC(=O)Nc2nccs2)nnc1-c1ccoc1C	0.2	-1	76*	-7.2*	79*	0.2
COc1ccc(C(=O)Cc2cc(OC)c(OC)cc2[N+](=O)[O-])c(OC)c1	1.4	13	14	1.1	-38	0.9
Cc1ccc(NC(=O)CN2C(=O)S/C(=C\c3ccc(-c4cccc(C(=O)O)c4C)o3)C2=O)cc1	0.9	7	-2	0.59	10	1
Cc1nn(-c2ccccc2)c(Cl)c1C(=O)NCC(=O)O	1.1	11	-18	-1.4	-13	1.2
SMILES	CYP2C9 act	Rev-RRE block	CYP2C19 inhib	Cav3 T inh	CYP2C9 inhib	CYP2C19 activ
CCCCCC(=O)NC(NC(=S)N1CCOCC1)C(Cl)(Cl)Cl (configuration not stated)	nt	-2	nt	0.25	nt	nt
COc1cc(-c2nnc(COc3ccc4ccccc4c3)o2)cc(OC)c1OC	0.5	-4	46	nt	49	0.5
O=C(Nc1cccc(C(=O)N2CCCC2)c1)c1ccccc1Cl	1.1	1	-14	0.71	-5	1.1
CCCn1cnc2cc(NCc3cccc(OC)c3O)ccc21	0.4	-3	86*	-0.54	58*	0.1
O=C1CC(NNC(=O)c2ccccc2)C(=O)N1 (configuration not stated)	1	4	-7	1.1	1	1.1
COc1cc(O)oc1C=Nc1ccc(C(F)(F)F)cc1	0.8	6	42	-1.2	22	0.6
c1ccc(-c2nnc(CSc3nc4ccccc4[nH]3)o2)cc1	0.3	2	90*	0.23	67*	0.1
CCCc1nc(N)c(C#N)c(N)c1C#N	1	5	-3	0.92	-1	1
O=C(OC1CCOC1=O)c1cc(-c2ccc(Br)cc2)nc2ccccc12 (configuration not stated)	0.5	7	0	0.53	52*	1
COc1cccc(N(C(=O)Cn2nnc(-c3cccs3)n2)C(C(=O)NC(C)C)c2ccc(C)o2)c1 (configuration not stated)	0.9	7	7	-0.082	8	0.9
CC(=O)c1c(C(C)=O)c(C)n(Cc2ccc3c(c2)OCO3)c1C	0.5	2	75*	0.58	55*	0.2
Cc1c(NC(=S)/C=C2\N(C)c3ccccc3C2(C)C)c(=O)n(-c2ccccc2)n1C	1.9	-2	65*	0.011	-93	0.4
CC(C)(C)C(=O)CNS(=O)(=O)c1ccc(S(=O)(=O)NC2CCCC2)cc1	0.5	8	89*	0.22	47	0.1
COc1ccc(S(=O)(=O)N2CCC(C(=O)NCc3ccccn3)CC2)cc1OC	1.2	11	0	0.22	-17	1
CCOC(=O)N1CCN(Cc2cc(=O)oc3cc4c(cc23)CCC4)CC1	0.9	5	26	0.58	10	0.7
Cc1c(C(=O)N2CCCc3ccccc32)oc2ccc(S(=O)(=O)N3CCOCC3)cc12	0.1	2	96*	-1.6	85*	0
CCCCOCP(=O)(CCCC)COCCCC	1	-3	13	-1.1	0	0.9
OC(COc1c(Br)cc(Br)cc1Br)CN1CCOCC1 (configuration not stated)	1	3	92*	-0.025	-4	0.1
COC(=O)c1cc(Br)ccc1OC(=O)c1cccnc1	0.8	4	12	-0.11	23	0.9
O=C(NCc1ccc(OC(F)(F)F)cc1)C12CN(Cc3ccccc3)CC1C(c1cccc([N+](=O)[O-])c1)=NO2 (configuration not stated)	0.4	3	76*	-3.8*	57*	0.2
CSc1ccccc1C(=O)NCC1CCCO1 (configuration not stated)	1	15	3	0.15	4	1
COc1ccc(-c2cnc(SCC(=O)Nc3cc(C)on3)n2Cc2ccco2)cc1	0.1	10	61*	-4.5*	88*	0.4
CCC(C)c1ccc(OCCCCN2CCOCC2)cc1 (configuration not stated)	1	8	57*	-0.11	-2	0.4

High-throughput results as filed in PubChem BioAssay.
